CHO parental Ca: counter-screen for OX1R antagonists: effect in parental CHO cells; parental CHO-K1, ATP-induced calcium, Fluo-8 fluorescence; inhibition, % at 5.6 µM; hit rate 0.63% among 330,000; AID 463079;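 active = inhibition above that plate's mean sample inhibition plus 3 SD, cut at about 26% in these data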;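 note: 0% = ATP-challenged DMSO wells and 100% = DMSO wells without ATP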
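material = parental CHO cells | also added = ATP as calcium-mobilizing challenge | dosing = single point at 5.6 µM | detection = intracellular calcium via Fluo-8 no-wash fluorescent dye | read-out = % inhibition | benchmarks = low control ATP plus DMSO, high control DMSO only | repeats = one well per compound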
GPR7 antag: blocks human GPR7 receptor signaling; P48145; inhibition, % at 4.4 µM; hit rate 1.1% among 290,000; GPR7-expressing cells, fluorescence antagonist assay; in the data active = inhibition above about 16%, passing the limit was not always enough;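 note: cells stimulated with the agonist NPW; 0% = agonist with vehicle and 100% = vehicle without agonist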
Target sequence (P48145 whole entry, looked up): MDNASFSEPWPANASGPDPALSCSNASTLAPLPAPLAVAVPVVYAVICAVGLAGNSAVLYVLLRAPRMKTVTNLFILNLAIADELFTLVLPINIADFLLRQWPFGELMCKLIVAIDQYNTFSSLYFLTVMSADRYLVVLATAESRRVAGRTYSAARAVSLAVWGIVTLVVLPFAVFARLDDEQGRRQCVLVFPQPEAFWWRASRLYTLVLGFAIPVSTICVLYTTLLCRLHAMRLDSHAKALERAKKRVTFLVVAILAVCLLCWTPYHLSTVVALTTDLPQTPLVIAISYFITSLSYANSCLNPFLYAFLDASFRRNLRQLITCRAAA
TAAR1 ag: agonists of human TAAR1; AID 624467; activation, % at 3 µM; hit rate 0.99% among 360,000; CHO RD-HGA16 TAAR1, Fluo-8 calcium fluorescence; vehicle wells 0%, saturating PEA agonist 100%; Q96RJ0;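 active = activation above the mean activation of all test compounds in the run plus 3 SD, cut at about 38% in these data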
Target sequence (Q96RJ0 whole entry, looked up): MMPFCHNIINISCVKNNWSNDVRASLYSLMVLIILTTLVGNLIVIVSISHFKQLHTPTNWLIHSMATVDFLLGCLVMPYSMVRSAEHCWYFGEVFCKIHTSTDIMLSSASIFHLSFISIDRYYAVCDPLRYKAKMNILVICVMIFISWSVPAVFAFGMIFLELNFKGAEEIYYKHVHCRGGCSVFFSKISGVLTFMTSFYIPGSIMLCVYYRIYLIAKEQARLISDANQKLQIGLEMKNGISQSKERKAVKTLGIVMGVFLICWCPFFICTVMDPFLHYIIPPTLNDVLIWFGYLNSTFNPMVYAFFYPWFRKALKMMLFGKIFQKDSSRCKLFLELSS
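Assay system – CHO-derived RD-HGA16 cells with stable Gα16 and human TAAR1 · Compound dosing – one-point dosing at 3 µM (nominal) · Incubation – 17-24 h seeding, 75 min 37 °C dye, 30 min RT · Measured by – kinetic Fluo-8 calcium fluorescence · Control set – DMSO vehicle as 0%, PEA at EC100 as 100% · Repeats – single well for each compound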
OX1R antag-1: blocks the human orexin 1 receptor; hit rate 0.43% among 330,000; CHO/OX1R cells, Fluo-8 calcium fluorescence, orexin A; AID 434989; inhibition, % at 5 µM;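 active = inhibition above its plate's threshold, mean inhibition of all tested compounds on the plate plus 3 SD, cut at about 37% in these data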;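 note: 0% = orexin A challenge wells and 100% = SB-334867-A antagonist wells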
TAAR1 antagonist: antagonists of human TAAR1; CHO RD-HGA16 TAAR1, Fluo-8 calcium fluorescence, antagonist; inhibition, % at 3 µM; hit rate 1.5% among 360,000; AID 624466;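 active = inhibition above a per-plate cutoff, the mean inhibition of test compounds on that plate plus 3 SD, cut at about 49% in these data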;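 note: 0% = DMSO plus EC80 beta-PEA response and 100% = DMSO alone without agonist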
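Material: CHO RD-HGA16 cells bearing hTAAR1; compound dosing: one-point dosing, 3 µM nominal final; schedule: dye loading 75 min at 37 °C, then 30 min room temperature; measured by: calcium fluorescence with Fluo-8; control set: vehicle and agonist controls; replication: n of 1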
OX1R antag-2: antagonists of human orexin 1 receptor (OX1R); O43613; OX1R-expressing cells, FRET antagonist read-out; inhibition, % at 6.6 µM; hit rate 1.8% among 330,000; AID 485270; in the data active = inhibition mostly above about 38%, no sharp cut-off; inactive = mostly below about 40%;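 note: 0% = agonist challenge alone and 100% = reference antagonist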
Numbers without * were called inactive; x = no result given. Hits are enriched below; roughly 4.6% of the tested compounds scored in any of these assays.

SMILES	CHO parental Ca	GPR7 antag	TAAR1 ag	OX1R antag-1	TAAR1 antagonist	OX1R antag-2
CCCN(CCC)Cc1cc(=O)oc2ccc3ccccc3c12	x	x	-2	x	5	x
COc1ccc(CNC(=O)c2ccc3ccccc3n2)cc1OC	45*	15	4	9	8	52*
CC(=O)N(Cc1ccccc1)c1ncc2c(n1)c(=O)c(C#N)c1ccccn12	-15	6	-2	4	-16	63*
OC(c1ccccc1)(c1ccccc1)C1CCN(CCCOc2ccc(-c3cncnc3)cc2)CC1	x	x	29	x	18	x
COc1ccc(Cl)cc1NC(=O)CCNC(=O)OCc1ccccc1	-12	14	5	-20	-6	15
CC(C)C[C@H]1COc2c(Cl)cccc2S(=O)(=O)N1Cc1cccc(Cl)c1	x	x	2	x	-14	x
COc1ccccc1Nc1ncc(C(=O)N2CCC(C(N)=O)CC2)c2ccccc12	-6	-15	10	-8	11	13
O=C1c2cccc3c([N+](=O)[O-])ccc(c23)C(=O)N1c1nccs1	14	4	-3	20	45	62*
CCN(CC)CCCn1c2c(c(SCC(=O)Nc3cccc(C)c3C)nc1=O)CCC2	-8	x	0	-11	-2	11
CCn1nc(C(=O)N2CCN(Cc3nc4ccccc4s3)CC2)c2ccccc2c1=O	-9	x	33	-20	57*	12
COc1cc(/C=N/N(c2ccccc2)c2ccccc2)ccc1O	-16	-34	12	-19	0	5
COc1cc(C)c(S(=O)(=O)NCc2cccs2)cc1C	-2	-7	3	0	11	7
COc1ccc(NC(=O)CSCC(=O)Nc2ccccc2N2CCCCC2)cc1	-30	x	4	-8	25	36*
CCN1C(=NCCOC)N[C@@H](c2cccc(C(F)(F)F)c2)C(C(=O)OC)=C1C	-16	x	6	-6	26	6
COc1ccc(Nc2nnc(-c3ccc4c(c3)OCO4)o2)cc1	x	x	3	x	2	x
O=C(Nc1cccc(C(F)(F)F)c1)C(SCCO)c1ccccc1 (stereo not given)	-9	-4	6	-11	7	14
CCOCCCNC(=O)/C(C#N)=C/c1cc(OC)c(O)c([N+](=O)[O-])c1	12	11	2	-9	-23	42*
COc1ccc(NC(=O)C2(C)CCN2C(=O)c2ccc(C(C)(C)C)cc2)cc1OC (stereo not given)	x	x	1	x	-10	x
c1ccc2c(c1)ncn2CCCCOc1ccc2c(c1)CCC2	37*	-3	7	-7	33	19
COc1ccc(NC(=O)N(C)C[C@H]2Oc3c(NC(=O)Nc4ccc5c(c4)OCO5)cccc3C(=O)N([C@H](C)CO)C[C@@H]2C)cc1	8	x	22	-10	49*	8
CCOCCCNC(=O)/C(C#N)=C/c1ccc(Cl)c([N+](=O)[O-])c1	-3	-5	3	-25	-7	26
CCOc1ccccc1N(CC(=O)Nc1ccc(OC)cc1)S(=O)(=O)c1ccccc1	-24	-2	1	-27	20	18
CC1CCC(n2c(=S)[nH]c3ccccc3c2=O)CC1 (stereo not given)	6	-14	6	-8	16	1
COc1ccc(CNC(=O)CSc2nc(SC)ns2)cc1	98*	-3	-2	-21	6	11
Cc1nnc2n1N=CC=C(c1ccccc1)S2	-9	16	8	-4	5	54*
SMILES	CHO parental Ca	GPR7 antag	TAAR1 ag	OX1R antag-1	TAAR1 antagonist	OX1R antag-2
O=C(COC(=O)c1cc(Cl)ccc1O)NCCNC(=O)COC(=O)c1cc(Cl)ccc1O	18	-3	3	1	7	25
CCN(CC)CCSc1nc(O)c(-c2ccccc2)c(=O)n1-c1ccccc1	-1	-2	1	-7	-19	7
CCN(c1ccccc1)S(=O)(=O)c1ccc(C(=O)N(C)Cc2cccs2)cc1	2	x	11	10	49*	13
COc1cccc(NC(=O)Nc2cccn(Cc3ccc(C)cc3)c2=O)c1	-11	-5	3	-6	1	29
Cc1ccc(C(=O)Nc2ccccc2C(=O)NC(Cc2c[nH]c3ccccc23)C(=O)O)cc1 (stereo not given)	-20	-2	3	-20	-12	50*
O=[N+]([O-])c1ccc(Nc2ccccn2)c([N+](=O)[O-])c1	-2	-8	0	-13	-6	36*
O=C(Nc1ccccc1)N1CCCN(Cc2ccccc2F)C1	-9	-2	2	-20	-12	3
COC(=O)Cn1nnnc1-c1nc2cc(C)c(C)cc2[nH]c1=O	x	x	0	x	-2	x
COc1ccc(-c2cc(-c3c(O)c(OC)c4occc4c3OC)[nH]n2)cc1	-17	-7	6	-22	7	19
O=C(O)c1ccc(OCC(O)Cn2c3ccccc3c3ccccc32)cc1 (stereo not given)	38*	-5	17	32	45	13
O=Nc1ccc(Cl)cn1	x	x	4	x	-10	x
O=C(Nc1ccc(Cl)c([N+](=O)[O-])c1)C(Sc1ccccc1)c1ccccc1 (stereo not given)	-6	-5	6	23	57*	27
CCOC(=O)c1ccc(N2CCN(c3ccc(F)cc3)CC2)c(NC(=O)Nc2cccc(OC)c2)c1	5	-9	9	10	58*	18
CCCOc1ccccc1OCC(=O)Nc1ccc(S(=O)(=O)N2CCCCC2)cc1	24	x	1	-21	42	7
O=C(N/N=C/c1cc2c(cc1Br)OCO2)c1cc2ccccc2o1	-16	-16	0	-1	6	76*
COC(=O)c1cc(Nc2cc(C)c3ccc(O)cc3n2)cc(C(=O)OC)c1	8	-4	2	-4	23	16
COc1ccc(OC)c(NS(=O)(=O)c2ccc(Br)s2)c1	38*	-1	x	-3	x	33
CN1CCN(c2ncnc3sc(-c4ccccc4)cc23)CC1	-17	0	2	-18	11	8
COc1ccc(C)cc1NC(=O)COC(=O)c1c(C)nn(-c2ccccc2)c1C	-1	x	2	37	18	30*
O=C1N[C@@H](Cc2ccccc2)C(=O)N2[C@H]1CSCCS2(=O)=O	x	x	13	x	3	x
C[C@H](O)[C@@H]1C(=O)N2CCc3c([nH]c4ccccc34)[C@@H]2C[C@@H]1N(C)C(=O)OCc1ccccc1	x	x	8	x	8	x
O=C(Nc1nccs1)c1cc2c(s1)-c1ccccc1OC2	12	17*	3	-2	12	42
COc1ccc(NC(=O)Cn2c3ccccc3c3nc4n(c(=O)c32)CCS4)cc1	-5	5	2	4	-19	74*

Source: PubChem BioAssay (The Scripps Research Institute Molecular Screening Center)
